Measurements from ChEMBL document CHEMBL1154352, “Toll-like receptor 7 selective synthetic oligoribonucleotide agonists: synthesis and structure-activity relationship studies” (J Med Chem, 2009).
Calls of active or inactive are those of the source. The calls are words filed in the database; no cut-off is given here.

What was measured:
[1] = biological target: T1, Toll-like receptor 7 (Homo sapiens) (UniProt Q9NYK1); assay: Activation of human TLR7 expressed in HEK293XL assessed as induction of NF-kappaB activity by reporter gene assay
T1 sequence (whole entry): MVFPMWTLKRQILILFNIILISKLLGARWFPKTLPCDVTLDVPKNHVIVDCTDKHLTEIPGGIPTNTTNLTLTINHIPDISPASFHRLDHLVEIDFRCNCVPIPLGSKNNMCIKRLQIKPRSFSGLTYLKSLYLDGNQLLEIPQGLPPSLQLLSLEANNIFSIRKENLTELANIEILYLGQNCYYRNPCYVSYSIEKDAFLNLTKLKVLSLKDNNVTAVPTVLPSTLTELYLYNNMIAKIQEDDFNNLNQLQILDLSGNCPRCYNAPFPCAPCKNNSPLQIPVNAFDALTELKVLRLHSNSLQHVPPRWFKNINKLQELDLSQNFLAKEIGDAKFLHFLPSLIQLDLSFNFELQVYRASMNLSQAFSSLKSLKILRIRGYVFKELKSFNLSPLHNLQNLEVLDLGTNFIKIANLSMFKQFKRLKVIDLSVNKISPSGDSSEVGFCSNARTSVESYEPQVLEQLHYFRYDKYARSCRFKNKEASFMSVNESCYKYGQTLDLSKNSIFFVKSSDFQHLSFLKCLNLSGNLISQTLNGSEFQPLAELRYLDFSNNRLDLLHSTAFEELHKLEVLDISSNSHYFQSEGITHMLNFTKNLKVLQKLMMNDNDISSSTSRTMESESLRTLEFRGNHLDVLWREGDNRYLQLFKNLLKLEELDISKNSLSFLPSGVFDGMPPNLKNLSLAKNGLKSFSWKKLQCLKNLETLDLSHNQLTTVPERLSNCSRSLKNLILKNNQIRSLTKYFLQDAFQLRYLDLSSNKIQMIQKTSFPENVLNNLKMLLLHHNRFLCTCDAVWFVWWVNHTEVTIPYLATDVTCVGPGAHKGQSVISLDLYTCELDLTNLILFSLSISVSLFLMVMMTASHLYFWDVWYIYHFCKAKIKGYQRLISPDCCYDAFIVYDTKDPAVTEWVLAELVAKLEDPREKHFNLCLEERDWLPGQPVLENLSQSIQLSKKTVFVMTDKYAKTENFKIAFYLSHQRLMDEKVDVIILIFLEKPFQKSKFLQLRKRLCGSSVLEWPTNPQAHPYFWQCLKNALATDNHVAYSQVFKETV
Method in brief: (§1)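 HEK293 cells stably expressing human TLR7 or TLR8, transiently transfected with SEAP reporter plasmid; medium replaced, SIMRA compounds added, 18 h incubation. Supernatant SEAP measured by QuantiBlue; expressed as fold increase in NF-κB activity over PBS control. Tabulated data at 50 μg/mL, representative of three independent experiments.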

[2] = biological target: T2, Toll-like receptor 8 (Homo sapiens) (UniProt Q9NR97); assay: Activation of human TLR8 expressed in HEK293XL assessed as induction of NF-kappaB activity by reporter gene assay; method in brief: as §1
T2 sequence (whole entry): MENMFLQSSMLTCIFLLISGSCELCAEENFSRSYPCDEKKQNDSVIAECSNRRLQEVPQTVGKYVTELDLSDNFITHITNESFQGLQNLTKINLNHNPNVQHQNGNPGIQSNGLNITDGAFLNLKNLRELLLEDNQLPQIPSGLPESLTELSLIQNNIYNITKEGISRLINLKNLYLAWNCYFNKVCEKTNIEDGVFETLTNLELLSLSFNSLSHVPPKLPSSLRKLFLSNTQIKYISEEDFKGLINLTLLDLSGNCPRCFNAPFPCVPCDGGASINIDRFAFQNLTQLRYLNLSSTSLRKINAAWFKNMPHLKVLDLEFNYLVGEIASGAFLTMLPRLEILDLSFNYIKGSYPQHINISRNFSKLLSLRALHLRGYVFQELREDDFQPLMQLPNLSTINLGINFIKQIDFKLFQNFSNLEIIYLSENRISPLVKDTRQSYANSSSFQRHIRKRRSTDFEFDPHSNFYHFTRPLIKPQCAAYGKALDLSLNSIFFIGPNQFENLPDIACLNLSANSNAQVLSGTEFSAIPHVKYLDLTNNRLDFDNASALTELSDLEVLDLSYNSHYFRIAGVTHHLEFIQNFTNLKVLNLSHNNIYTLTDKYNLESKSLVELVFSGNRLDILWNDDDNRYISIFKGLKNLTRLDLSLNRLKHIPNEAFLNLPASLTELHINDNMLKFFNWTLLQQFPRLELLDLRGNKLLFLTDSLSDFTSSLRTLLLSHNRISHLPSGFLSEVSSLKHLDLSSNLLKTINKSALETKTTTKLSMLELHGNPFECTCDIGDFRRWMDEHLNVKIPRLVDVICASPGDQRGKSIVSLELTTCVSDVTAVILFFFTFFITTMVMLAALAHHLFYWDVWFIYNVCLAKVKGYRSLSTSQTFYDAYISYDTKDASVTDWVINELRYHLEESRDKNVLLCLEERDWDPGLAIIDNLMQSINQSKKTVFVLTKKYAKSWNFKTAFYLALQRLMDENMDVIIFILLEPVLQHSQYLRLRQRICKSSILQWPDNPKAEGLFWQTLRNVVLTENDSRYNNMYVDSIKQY

Row | Activity [1] | Activity [2] | Compound
1 | Active | Active | Nc1ccn([C@@H]2O[C@H](COP(=O)(S)O[C@H]3[C@@H](O)[C@H](n4cnc5c(N)ncnc54)O[C@@H]3CO)[C@@H](OP(=O)(S)OC[C@H]3O[C@@H](n4ccc(=O)[nH]c4=O)[C@H](O)[C@@H]3OP(=O)(S)OC[C@H]3O[C@@H](n4ccc(=O)[nH]c4=O)[C@H](O)[C@@H]3OP(=O)(S)OC[C@H]3O[C@@H](n4ccc5c(=O)[nH]c(N)nc54)[C@H](O)[C@@H]3OP(=O)(S)OC[C@H]3O[C@@H](n4cnc5c(N)ncnc54)[C@H](O)[C@@H]3OP(=O)(S)OC[C@H]3O[C@@H](n4ccc(N)nc4=O)[C@H](O)[C@@H]3OP(=O)(S)OC[C@H]3O[C@@H](n4ccc5c(=O)[nH]c(N)nc54)[C@H](O)[C@@H]3OP(=O)(S)OC[C@H]3O[C@@H](n4cnc5c(N)ncnc54)[C@H](O)[C@@H]3OP(=O)(S)OC[C@H]3O[C@@H](n4ccc(=O)[nH]c4=O)[C@H](O)[C@@H]3OP(=O)(S)OC[C@H]3O[C@@H](n4ccc(=O)[nH]c4=O)[C@H](O)[C@@H]3OP(=O)(S)OCC(O)COP(=O)(S)O[C@H]3[C@@H](O)[C@H](n4ccc(=O)[nH]c4=O)O[C@@H]3COP(=O)(S)O[C@H]3[C@@H](O)[C@H](n4ccc(=O)[nH]c4=O)O[C@@H]3COP(=O)(S)O[C@H]3[C@@H](O)[C@H](n4cnc5c(N)ncnc54)O[C@@H]3COP(=O)(S)O[C@H]3[C@@H](O)[C@H](n4ccc5c(=O)[nH]c(N)nc54)O[C@@H]3COP(=O)(S)O[C@H]3[C@@H](O)[C@H](n4ccc(N)nc4=O)O[C@@H]3COP(=O)(S)O[C@H]3[C@@H](O)[C@H](n4cnc5c(N)ncnc54)O[C@@H]3COP(=O)(S)O[C@H]3[C@@H](O)[C@H](n4ccc5c(=O)[nH]c(N)nc54)O[C@@H]3COP(=O)(S)O[C@H]3[C@@H](O)[C@H](n4ccc(=O)[nH]c4=O)O[C@@H]3COP(=O)(S)O[C@H]3[C@@H](O)[C@H](n4ccc(=O)[nH]c4=O)O[C@@H]3COP(=O)(S)O[C@H]3[C@@H](O)[C@H](n4ccc(N)nc4=O)O[C@@H]3COP(=O)(S)O[C@H]3[C@@H](O)[C@H](n4cnc5c(N)ncnc54)O[C@@H]3CO)[C@H]2O)c(=O)n1 (some centres undefined)
2 | Active | Active | Nc1ccn([C@@H]2O[C@H](COP(=O)(S)O[C@H]3[C@@H](O)[C@H](n4cnc5c(N)ncnc54)O[C@@H]3CO)[C@@H](OP(=O)(S)OC[C@H]3O[C@@H](n4ccc(=O)[nH]c4=O)[C@H](O)[C@@H]3OP(=O)(S)OC[C@H]3O[C@@H](n4ccc(=O)[nH]c4=O)[C@H](O)[C@@H]3OP(=O)(S)OC[C@H]3O[C@@H](n4ccc5c(=O)[nH]c(N)nc54)[C@H](O)[C@@H]3OP(=O)(S)OC[C@H]3O[C@@H](n4cnc5c(N)ncnc54)[C@H](O)[C@@H]3OP(=O)(S)OC[C@H]3O[C@@H](n4cnc5c(N)ncnc54)[C@H](O)[C@@H]3OP(=O)(S)OC[C@H]3O[C@@H](n4ccc5c(=O)[nH]c(N)nc54)[C@H](O)[C@@H]3OP(=O)(S)OC[C@H]3O[C@@H](n4ccc(N)nc4=O)[C@H](O)[C@@H]3OP(=O)(S)OC[C@H]3O[C@@H](n4ccc(=O)[nH]c4=O)[C@H](O)[C@@H]3OP(=O)(S)OC[C@H]3O[C@@H](n4ccc(=O)[nH]c4=O)[C@H](O)[C@@H]3OP(=O)(S)OCC(O)COP(=O)(S)O[C@H]3[C@@H](O)[C@H](n4ccc(=O)[nH]c4=O)O[C@@H]3COP(=O)(S)O[C@H]3[C@@H](O)[C@H](n4ccc(=O)[nH]c4=O)O[C@@H]3COP(=O)(S)O[C@H]3[C@@H](O)[C@H](n4ccc(N)nc4=O)O[C@@H]3COP(=O)(S)O[C@H]3[C@@H](O)[C@H](n4ccc5c(=O)[nH]c(N)nc54)O[C@@H]3COP(=O)(S)O[C@H]3[C@@H](O)[C@H](n4cnc5c(N)ncnc54)O[C@@H]3COP(=O)(S)O[C@H]3[C@@H](O)[C@H](n4cnc5c(N)ncnc54)O[C@@H]3COP(=O)(S)O[C@H]3[C@@H](O)[C@H](n4ccc5c(=O)[nH]c(N)nc54)O[C@@H]3COP(=O)(S)O[C@H]3[C@@H](O)[C@H](n4ccc(=O)[nH]c4=O)O[C@@H]3COP(=O)(S)O[C@H]3[C@@H](O)[C@H](n4ccc(=O)[nH]c4=O)O[C@@H]3COP(=O)(S)O[C@H]3[C@@H](O)[C@H](n4ccc(N)nc4=O)O[C@@H]3COP(=O)(S)O[C@H]3[C@@H](O)[C@H](n4cnc5c(N)ncnc54)O[C@@H]3CO)[C@H]2O)c(=O)n1 (some centres undefined)
